Series [1] concerns Mus musculus. The series can be described thus: Anti-anemia activity in ICR mouse assessed as increase in hemoglobin level at 50 mg/kg, qd administered for 12 days measured on day 16. The format is functional, organism-based. Details: dose 50 mg/kg. Put shortly:
(§1)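 Normal male ICR mice, 6 weeks old, dosed once daily for 4 days (QDx4) or 12 days (QDx12) alongside a vehicle group. Mice were split into groups by blood sampling day (D5, D8, D13, D16). Hematocrit, RBC count and Hb were measured in blood. Statistics: P<0.05 and P<0.01 vs vehicle at each sampling time.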

Series [2] relates to Mus musculus. The series can be described thus: Anti-anemia activity in ICR mouse assessed as increase in hemoglobin level at 50 mg/kg, qd administered for 12 days measured on day 13. The format is functional, organism-based. Details: dose 50 mg/kg. In short, it runs like this: as §1
In series [3] the test system is Mus musculus. Put plainly: Anti-anemia activity in ICR mouse assessed as increase in hemoglobin level at 50 mg/kg, qd administered for 4 days measured on day 8. The format is functional, organism-based. Details: dose 50 mg/kg. In short, it runs like this: as §1
Series [4] deals with Mus musculus. The series can be described thus: Anti-anemia activity in ICR mouse assessed as increase in hemoglobin level at 50 mg/kg, qd administered for 4 days measured on day 5. The format is functional, organism-based. Further details: dose 50 mg/kg. In short, it runs like this:
as §1

Series [5] deals with Mus musculus. The series can be described thus: Anti-anemia activity in ICR mouse assessed as increase in red blood cell count at 50 mg/kg, qd administered for 12 days measured on day 16. Details: dose 50 mg/kg. The format is functional, organism-based. In short, it runs like this:
as §1

The subject of series [6] is Mus musculus. The series can be described thus: Anti-anemia activity in ICR mouse assessed as increase in red blood cell count at 50 mg/kg, qd administered for 12 days measured on day 13. The format is functional, organism-based. Further details: dose 50 mg/kg. In short, it runs like this: as §1
Series [7] has as its system Mus musculus. Put plainly: Anti-anemia activity in ICR mouse assessed as increase in red blood cell count at 50 mg/kg, qd administered for 4 days measured on day 8. Details: dose 50 mg/kg. The format is functional, organism-based. In short, it runs like this: as §1
For series [8], the system named is Mus musculus. The series can be described thus: Anti-anemia activity in ICR mouse assessed as increase in red blood cell count at 50 mg/kg, qd administered for 4 days measured on day 5. The format is functional, organism-based. Details: dose 50 mg/kg. In short, it runs like this: as §1
The test system of series [9] is Mus musculus. The series can be described thus: Anti-anemia activity in ICR mouse assessed as increase in hematocrit level at 50 mg/kg, qd administered for 12 days measured on day 16. The format is functional, organism-based. Further details: dose 50 mg/kg. In short, it runs like this: as §1
The subject of series [10] is Mus musculus. Put plainly: Anti-anemia activity in ICR mouse assessed as increase in hematocrit level at 50 mg/kg, qd administered for 12 days measured on day 13. The format is functional, organism-based. Details: dose 50 mg/kg. Put shortly: as §1
Series [11] relates to Mus musculus. The series can be described thus: Anti-anemia activity in ICR mouse assessed as increase in hematocrit level at 50 mg/kg, qd administered for 4 days measured on day 8. Further details: dose 50 mg/kg. The format is functional, organism-based. Put shortly: as §1
Series [12] deals with Mus musculus. Put plainly: Anti-anemia activity in ICR mouse assessed as increase in hematocrit level at 50 mg/kg, qd administered for 4 days measured on day 5. The format is functional, organism-based. Further details: dose 50 mg/kg. Put shortly: as §1
A short description of series [13]: Bioavailability in CD1 mouse at 4 mg/kg, iv. The format is ADME, organism-based. The following applies: in vivo.
Series [14] is described as follows: Volume of distribution at steady state in CD1 mouse at 4 mg/kg, iv. The format is ADME, organism-based. Details: dose 4 mg/kg, route intravenous. The following applies: in vivo, read-out: Vdss.
Series [15] in a line: Clearance in CD1 mouse at 4 mg/kg, iv. The format is ADME, organism-based. Further details: dose 4 mg/kg, route intravenous. The following applies: in vivo.
Series [16] in a line: Half life in CD1 mouse at 4 mg/kg, iv. The format is ADME, organism-based. Further details: dose 4 mg/kg, route intravenous. The settings on record: in vivo.
Series [17] can be described thus: AUC (0 to t) in CD1 mouse at 4 mg/kg, iv. The settings on record: plasma. The format is ADME, organism-based. Further details: dose 4 mg/kg, route intravenous.
Series [18] can be described thus: AUC (0 to t) in CD1 mouse at 20 mg/kg, po. The settings on record: plasma. The format is ADME, organism-based. Further details: dose 20 mg/kg, route oral.
Series [19] can be described thus: Cmax in CD1 mouse at 20 mg/kg, po. The format is ADME, organism-based. Further details: dose 20 mg/kg, route oral. The settings on record: in vivo.
The nature of series [20]: Tmax in CD1 mouse at 20 mg/kg, po. Details: dose 20 mg/kg, route oral. The format is ADME, organism-based. The settings on record: in vivo.
Series [21] can be described thus: Metabolic stability in human S9 fraction assessed as compound remaining measured at 60 mins. The settings on record: read-out: Stability. The format is ADME.
A short description of series [22]: Metabolic stability in mouse S9 fraction assessed as compound remaining measured at 60 mins. The format is ADME. The following applies: s9, 1 h.
A short description of series [23]: Metabolic stability in human microsomes assessed as compound remaining measured at 60 mins. The format is ADME, Microsome. The settings on record: read-out: Stability.
Series [24] can be described thus: Metabolic stability in mouse microsomes assessed as compound remaining measured at 60 mins. The format is ADME, Microsome. The settings on record: read-out: Stability.

The structures appear in SMILES notation. Calls of active or inactive are those of the source. No cut-off for these calls is given here.

Take `O=C(O)CNC(=O)c1nc(Cl)c2ccccc2c1O`: the inhibition entry in the series on Mus musculus [1], with Mus musculus [2], in the series on Mus musculus [3], in the series on Mus musculus [4], with Mus musculus [5] and in the series on Mus musculus [6] was “Active” in each case. Further, the inhibition result in the series with Mus musculus [7], with Mus musculus [8], with Mus musculus [9], in the series with Mus musculus [10], in the series with Mus musculus [11] and in the series on Mus musculus [12] was “Active” each time.

Broadly, the bioavailability is dose-corrected exposure relative to a reference, in per cent. A higher bioavailability goes with good availability. In general, clearance refers to the volume of plasma or blood freed of the substance per unit of time. Low readings indicate inefficient removal, high ones efficient removal. In general, half-life refers to how long it takes for the measured level to halve. Higher therefore signals slow decline. As usually defined, the AUC(0-t) is exposure summed from dosing to a finite time, without extrapolation to infinity. The low end stands for less exposure, the high end for more exposure. What is called Cmax is the maximum level reached in the sampled fluid or tissue. Broadly, the Tmax is the time from dosing to the highest level. For `O=C(O)CNC(=O)c1nc(Cl)c2c(sc3ccccc32)c1O`, in series [13], the bioavailability came to 63.2%. Also, in [14], the Vd was 0.503 L/kg. Further, in [15], the clearance was 3.92 mL/min/kg. The same compound showed a half-life in [16] of 2.79 h. In addition, the AUC(0-t) in [17] came to 17000 ng·h/mL; in [18], 53700 ng·h/mL. For the same compound, the Cmax in [19] is 15100 ng/mL. In [20], the Tmax turned out to be 0.5 h. The remaining at 1 h worked out at 101% in series [21], 119% in series [23] and 68.6% in series [24]. In addition, the Stability in [22] is recorded as 125.7%.

The values are drawn from ChEMBL document CHEMBL2434969, “[(4-Hydroxyl-benzo[4,5]thieno[3,2-c]pyridine-3-carbonyl)-amino]-acetic acid derivatives; HIF prolyl 4-hydroxylase inhibitors as oral erythropoietin secretagogues” (Bioorg Med Chem Lett, 2013).
